These results are taken from ChEMBL document CHEMBL1147917, “Synthesis and crystallographic analysis of benzophenone derivatives--the potential anti-inflammatory agents” (Bioorg Med Chem, 2007).

Data set [1] deals with Rattus norvegicus. Nature of the data set: Toxicity in rat assessed as incidence of ulcer at 400 mg/kg, po. It is filed as organism-based. More on the design: dose 400 mg/kg, route oral. The following applies: in vivo. A digest of the protocol:
(§1)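 Groups of 10 rats (200–230 g), fasted 24 h, dosed orally; controls untreated. Sacrificed 5 h after dosing. Stomach and small intestine examined under microscope for hyperaemia, epithelial shedding, petechiae, frank haemorrhage, erosion or discrete ulceration with or without perforation. Result expressed as percentage of animals affected.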

Data set [2] concerns Rattus norvegicus. Nature of the data set: Antiinflammatory activity against carrageenan-induced paw edema in Albino rat assessed as oedema inhibition relative to control at 20 mg/kg, po. Format: functional. In a few lines:
(§2)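 Rats given test compound orally; 30 min later, 0.2 mL of 1% carrageenan in 0.9% NaCl injected subcutaneously into plantar aponeurosis of the hind paw. Paw volume measured by water plethysmometer before and at 3 h. Mean paw-volume increase compared with a carrageenan-only control group of five rats. % inhibition = (1 − Gt/Gc) × 100. Values are means of three determinations.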

For data set [3], the system named is Rattus norvegicus. Nature of the data set: Antiinflammatory activity against carrageenan-induced paw edema in Albino rat assessed as oedema inhibition relative to control at 40 mg/kg, po. It is filed as functional. In a few lines: as §2
The nature of data set [4]: Toxicity in ip dosed Albino mouse. To be noted: in vivo, read-out: ALD50. It is filed as organism-based. A digest of the protocol: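 Albino mice, 25–30 g, groups of 10, given test compounds intraperitoneally at different dose levels. Mortality per group recorded 24 h after dosing. Approximate 50% lethal dose (ALD50) calculated from mortality data by the Smith method.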

Data set [5] has as its system Rattus norvegicus. Nature of the data set: Toxicity in rat assessed as incidence of ulcer at 100 mg/kg, po. It is filed as organism-based. More on the design: dose 100 mg/kg, route oral. To be noted: in vivo. A digest of the protocol: as §1
The species named for the next data set is Oryctolagus cuniculus. Nature of the data set: Inhibition of rabbit microsomal COX at 10 uM. In a few lines: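 COX source: microsomal pellet from minced, homogenized rabbit distal colon mucosa in 0.1 M Tris, pH 8.0, used immediately. Microsomes preincubated with test agent 10 min at 37 °C in Tris-HCl pH 8.0 with 2 mM glutathione, 5 mM L-tryptophan and 1 µM haematin. Then 20 µM arachidonic acid plus [1-14C] tracer added for 5 min at 37 °C. PGE2 separated by isocratic HPLC; co-eluting radioactivity counted by scintillation. % inhibition calculated versus paired controls.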

For data set [6], the system named is Rattus norvegicus. Nature of the data set: Toxicity in rat assessed as incidence of hyperaemia at 400 mg/kg, po. The following applies: in vivo. Format: organism-based. Further details: dose 400 mg/kg, route oral. A digest of the protocol: as §1
The test system of data set [7] is Rattus norvegicus. Nature of the data set: Toxicity in rat assessed as incidence of ulcer at 200 mg/kg, po. It is filed as organism-based. More on the design: dose 200 mg/kg, route oral. To be noted: in vivo. A digest of the protocol: as §1
For data set [8], the system named is Rattus norvegicus. Nature of the data set: Toxicity in rat assessed as incidence of hyperaemia at 100 mg/kg, po. It is filed as organism-based. To be noted: in vivo. More on the design: dose 100 mg/kg, route oral. A digest of the protocol: as §1
The test system of data set [9] is Rattus norvegicus. Nature of the data set: Antiinflammatory activity against carrageenan-induced paw edema in Albino rat assessed as oedema inhibition relative to control at 80 mg/kg, po. It is filed as functional. In a few lines: as §2
The test system of data set [10] is Rattus norvegicus. Nature of the data set: Antiinflammatory activity against carrageenan-induced paw edema in po dosed Albino rat assessed as oedema inhibition. Format: functional.
Data set [11] deals with Rattus norvegicus. Nature of the data set: Toxicity in rat assessed as incidence of hyperaemia at 200 mg/kg, po. Format: organism-based. Further details: dose 200 mg/kg, route oral. To be noted: in vivo. A digest of the protocol:
as §1

Structures are written as SMILES. Activity calls are given as the source filed them. The rule behind the calls is not given here.

As to `Cc1ccc(C(=O)Oc2ccc(C)cc2C(=O)c2ccc(C)cc2)cc1`, the Activity in the data set with Rattus norvegicus [1] turned out to be 20%; in the data set with Rattus norvegicus [5] it was 10%; in the data set on Rattus norvegicus [6] it was 80%; in the data set on Rattus norvegicus [7], 15%; in the data set with Rattus norvegicus [8] it was 40%; in the data set with Rattus norvegicus [11], 60%. Further, the inhibition in vivo at 20 mg/kg in the data set with Rattus norvegicus [2] is 20.6%. For the same molecule, the inhibition in vivo at 40 mg/kg with Rattus norvegicus [3] was found to be 30.5%. In addition, the LD50 in data set [4] was more than 1000 mg/kg. In the data set listed under Oryctolagus cuniculus, the inhibition amounted to 65%. In the data set with Rattus norvegicus [9], the inhibition in vivo at 80 mg/kg was 60.1%. For the same molecule, the ED50 in the data set with Rattus norvegicus [10] came to 76.2 mg/kg.
With `Cc1ccc(C(=O)Oc2ccc(F)cc2C(=O)c2ccc(C)cc2)cc1`, the Activity in the data set with Rattus norvegicus [1] came out at 45%; in the data set on Rattus norvegicus [5], 20%; in the data set with Rattus norvegicus [6], 90%; with Rattus norvegicus [7] it was 25%; with Rattus norvegicus [8] it was 30%; in the data set on Rattus norvegicus [11] it was 55%. The inhibition in vivo at 20 mg/kg with Rattus norvegicus [2] worked out at 20.5%. Besides, the inhibition in vivo at 40 mg/kg in the data set on Rattus norvegicus [3] was found to be 35.5%. In data set [4], the LD50 is more than 1000 mg/kg. The inhibition in the data set listed under Oryctolagus cuniculus was 30%. Besides, the inhibition in vivo at 80 mg/kg in the data set on Rattus norvegicus [9] came to 50.5%. For the same molecule, the ED50 in the data set on Rattus norvegicus [10] was 70.1 mg/kg.
Turning to `Cc1ccc(OC(=O)c2ccccc2)c(C(=O)c2cccc(F)c2)c1`, the Activity with Rattus norvegicus [1] was 75%; in the data set with Rattus norvegicus [5] it was 50%; with Rattus norvegicus [6], 50%; in the data set on Rattus norvegicus [7], 65%; in the data set on Rattus norvegicus [8], 25%; in the data set with Rattus norvegicus [11] it was 40%. For the same molecule, the inhibition in vivo at 20 mg/kg in the data set on Rattus norvegicus [2] was 18.5%. Further, the inhibition in vivo at 40 mg/kg with Rattus norvegicus [3] was determined as 30.2%. Besides, in data set [4], the LD50 is more than 1000 mg/kg. Further, in the data set filed under Oryctolagus cuniculus, the outcome was inactive. Moreover, the inhibition in vivo at 80 mg/kg in the data set on Rattus norvegicus [9] was determined as 40.5%. For the same molecule, the ED50 with Rattus norvegicus [10] amounted to 75.5 mg/kg.
Take `O=C(Oc1ccc(Br)cc1C(=O)c1ccc(Cl)cc1)c1ccc(Cl)cc1`: the Activity is listed as 25% with Rattus norvegicus [1]; 5% with Rattus norvegicus [5]; 100% in the data set on Rattus norvegicus [6]; 10% in the data set with Rattus norvegicus [7]; 50% in the data set with Rattus norvegicus [8]; 70% with Rattus norvegicus [11]. In addition, in the data set on Rattus norvegicus [2], the inhibition in vivo at 20 mg/kg was 23.4%. In addition, in the data set on Rattus norvegicus [3], the inhibition in vivo at 40 mg/kg is 46.5%. For the same molecule, in data set [4], the LD50 is more than 1000 mg/kg. Also, the inhibition in the data set filed under Oryctolagus cuniculus stood at 87%. Further, the inhibition in vivo at 80 mg/kg in the data set with Rattus norvegicus [9] is 77.1%. The ED50 in the data set on Rattus norvegicus [10] came to 61.5 mg/kg.
Regarding `Cc1ccc(C(=O)c2cc(F)ccc2OC(=O)c2ccc(Cl)cc2)cc1`, the Activity is recorded as 25% in the data set on Rattus norvegicus [1]; 15% with Rattus norvegicus [5]; 90% in the data set on Rattus norvegicus [6]; 20% in the data set on Rattus norvegicus [7]; 50% in the data set with Rattus norvegicus [8]; 70% in the data set on Rattus norvegicus [11]. Also, the inhibition in vivo at 20 mg/kg with Rattus norvegicus [2] is 16.6%. Besides, the inhibition in vivo at 40 mg/kg in the data set with Rattus norvegicus [3] came to 44.6%. For the same molecule, the LD50 in [4] was more than 1000 mg/kg. Besides, the inhibition in the data set filed under Oryctolagus cuniculus came out at 70%. For the same molecule, the inhibition in vivo at 80 mg/kg in the data set on Rattus norvegicus [9] came to 64.1%. Besides, the ED50 with Rattus norvegicus [10] was 76.2 mg/kg.
Take `CCCCC1C(=O)N(c2ccccc2)N(c2ccccc2)C1=O` [PHENYLBUTAZONE]: the Activity in the data set on Rattus norvegicus [1] is 90%; with Rattus norvegicus [5] it was 35%; in the data set with Rattus norvegicus [6], 80%; in the data set on Rattus norvegicus [7], 65%; with Rattus norvegicus [8], 25%; with Rattus norvegicus [11], 50%. In addition, in the data set on Rattus norvegicus [2], the inhibition in vivo at 20 mg/kg was determined as 30.1%. Moreover, the inhibition in vivo at 40 mg/kg with Rattus norvegicus [3] worked out at 33%. In addition, in the data set filed under Oryctolagus cuniculus, the inhibition turned out to be 85%. In the data set with Rattus norvegicus [9], the inhibition in vivo at 80 mg/kg was determined as 55.1%.
In the case of `CC(=O)Oc1ccccc1C(=O)O` [ASPIRIN], the Activity with Rattus norvegicus [1] is 85%; in the data set with Rattus norvegicus [5], 75%; with Rattus norvegicus [6], 85%; in the data set on Rattus norvegicus [7], 90%; in the data set on Rattus norvegicus [8] it was 25%; in the data set on Rattus norvegicus [11], 55%. The inhibition in vivo at 20 mg/kg in the data set with Rattus norvegicus [2] was determined as 29.5%. Besides, in the data set on Rattus norvegicus [3], the inhibition in vivo at 40 mg/kg is 30.5%. The same molecule displayed an inhibition in the data set listed under Oryctolagus cuniculus of 95%. Besides, the inhibition in vivo at 80 mg/kg in the data set on Rattus norvegicus [9] came out at 55.1%. For the same molecule, the ED50 in the data set with Rattus norvegicus [10] turned out to be 95.5 mg/kg.
